Results on 1 compound are retold here after ChEMBL document CHEMBL2331439 (J Med Chem, 2013).

Experiment [1] has as its target Serine/threonine-protein kinase pim-1 (Homo sapiens) (UniProt P11309). The experiment can be described thus: Inhibition of recombinant PIM1 (unknown origin) at 5 uM by FRET-based Z'-LYTE assay. Summed up: (§1)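 Single-point panel screen at 5 μM in duplicate. ATP is at the apparent Km of each kinase, and the Z'-LYTE FRET peptide substrate is used. Each point has two control wells: a protease control for interference with development and a fluorescence control for interference with the FRET read-out. Values above 100% are treated as maximal inhibition and values below 0% as none.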

Experiment [2] addresses Hepatocyte growth factor receptor (Homo sapiens) (UniProt P08581). In words: Inhibition of recombinant MET (unknown origin) at 5 uM by FRET-based Z'-LYTE assay. Put shortly:
as §1

Experiment [3] deals with T1, Mitogen-activated protein kinase 1 (Homo sapiens, UniProt P28482). The experiment can be described thus: Inhibition of recombinant MAPK1 (unknown origin) at 5 uM by FRET-based Z'-LYTE assay. Summed up: as §1
T1 sequence (P28482 whole entry): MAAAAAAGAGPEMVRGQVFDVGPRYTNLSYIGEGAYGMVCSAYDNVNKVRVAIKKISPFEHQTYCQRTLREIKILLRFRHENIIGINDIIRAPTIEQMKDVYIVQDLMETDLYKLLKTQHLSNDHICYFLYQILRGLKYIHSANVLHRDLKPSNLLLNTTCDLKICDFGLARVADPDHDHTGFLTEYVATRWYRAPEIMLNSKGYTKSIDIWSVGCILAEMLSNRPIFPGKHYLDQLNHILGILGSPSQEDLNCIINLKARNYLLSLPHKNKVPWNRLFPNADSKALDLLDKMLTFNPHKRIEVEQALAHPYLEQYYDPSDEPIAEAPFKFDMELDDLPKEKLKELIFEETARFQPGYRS
Experiment [4] addresses Angiopoietin-1 receptor (Homo sapiens) (UniProt Q02763). The experiment can be described thus: Inhibition of recombinant TEK (unknown origin) at 5 uM by FRET-based Z'-LYTE assay. Summed up: (§2)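 Z'-LYTE FRET peptide (coumarin/fluorescein) phosphorylation was followed by protease development. Wells included a protease control for interference with development and a fluorescence control for interference with the FRET read. Values above 100% or below 0% were treated as maximal or no inhibition.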

The target in experiment [5] is Proto-oncogene tyrosine-protein kinase receptor Ret (Homo sapiens) (UniProt P07949). In words: Inhibition of recombinant RET (unknown origin) at 5 uM by FRET-based Z'-LYTE assay. Summed up:
as §2

Experiment [6] deals with AMP-activated protein kinase (AMPK) alpha-1/beta-1/gamma-1 (Homo sapiens, UniProt P54619+Q13131+Q9Y478). The experiment can be described thus: Inhibition of recombinant AMPK A1/B1/G1 (unknown origin) by FRET-based Z'-LYTE assay. Type of experiment: protein-complex assay.
AMP-activated protein kinase (AMPK) alpha-1/beta-1/gamma-1, sequence (P54619 whole entry): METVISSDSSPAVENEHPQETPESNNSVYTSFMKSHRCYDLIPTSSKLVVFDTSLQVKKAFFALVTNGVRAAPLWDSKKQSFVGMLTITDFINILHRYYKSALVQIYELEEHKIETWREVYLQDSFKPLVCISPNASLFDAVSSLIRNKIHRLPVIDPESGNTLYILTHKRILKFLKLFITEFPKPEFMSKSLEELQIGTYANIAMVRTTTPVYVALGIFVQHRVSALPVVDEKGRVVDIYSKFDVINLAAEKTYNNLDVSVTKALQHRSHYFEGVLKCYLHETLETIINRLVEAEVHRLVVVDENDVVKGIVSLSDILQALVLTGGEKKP
AMP-activated protein kinase (AMPK) alpha-1/beta-1/gamma-1, sequence (Q9Y478 whole entry): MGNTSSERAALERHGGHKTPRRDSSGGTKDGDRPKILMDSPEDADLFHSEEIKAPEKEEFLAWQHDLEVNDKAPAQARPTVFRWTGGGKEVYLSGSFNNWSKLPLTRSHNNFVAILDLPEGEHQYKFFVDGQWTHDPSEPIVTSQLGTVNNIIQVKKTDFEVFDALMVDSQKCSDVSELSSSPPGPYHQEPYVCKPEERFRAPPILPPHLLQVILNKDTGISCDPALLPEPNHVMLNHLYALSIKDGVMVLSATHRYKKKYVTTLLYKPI
AMP-activated protein kinase (AMPK) alpha-1/beta-1/gamma-1, sequence (Q13131 whole entry): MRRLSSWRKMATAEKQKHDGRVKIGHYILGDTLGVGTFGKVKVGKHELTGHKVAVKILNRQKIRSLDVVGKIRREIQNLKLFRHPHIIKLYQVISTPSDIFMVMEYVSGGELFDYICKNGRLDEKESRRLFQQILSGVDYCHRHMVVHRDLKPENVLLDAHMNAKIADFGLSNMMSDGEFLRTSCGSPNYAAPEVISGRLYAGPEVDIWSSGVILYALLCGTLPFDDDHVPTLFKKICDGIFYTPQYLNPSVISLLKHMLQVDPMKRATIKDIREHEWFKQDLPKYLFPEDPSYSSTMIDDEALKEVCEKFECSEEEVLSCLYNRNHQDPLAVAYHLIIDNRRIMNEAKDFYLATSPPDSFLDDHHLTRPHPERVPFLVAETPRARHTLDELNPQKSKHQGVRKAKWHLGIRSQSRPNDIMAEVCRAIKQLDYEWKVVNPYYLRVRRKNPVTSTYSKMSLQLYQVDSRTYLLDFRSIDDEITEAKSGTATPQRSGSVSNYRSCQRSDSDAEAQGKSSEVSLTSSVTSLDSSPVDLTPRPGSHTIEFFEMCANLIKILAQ
For experiment [7], the target named is RAF proto-oncogene serine/threonine-protein kinase (Homo sapiens, UniProt P04049). The experiment can be described thus: Inhibition of recombinant RAF1 (unknown origin) by cascade reaction assay.
RAF proto-oncogene serine/threonine-protein kinase, sequence (P04049 whole entry): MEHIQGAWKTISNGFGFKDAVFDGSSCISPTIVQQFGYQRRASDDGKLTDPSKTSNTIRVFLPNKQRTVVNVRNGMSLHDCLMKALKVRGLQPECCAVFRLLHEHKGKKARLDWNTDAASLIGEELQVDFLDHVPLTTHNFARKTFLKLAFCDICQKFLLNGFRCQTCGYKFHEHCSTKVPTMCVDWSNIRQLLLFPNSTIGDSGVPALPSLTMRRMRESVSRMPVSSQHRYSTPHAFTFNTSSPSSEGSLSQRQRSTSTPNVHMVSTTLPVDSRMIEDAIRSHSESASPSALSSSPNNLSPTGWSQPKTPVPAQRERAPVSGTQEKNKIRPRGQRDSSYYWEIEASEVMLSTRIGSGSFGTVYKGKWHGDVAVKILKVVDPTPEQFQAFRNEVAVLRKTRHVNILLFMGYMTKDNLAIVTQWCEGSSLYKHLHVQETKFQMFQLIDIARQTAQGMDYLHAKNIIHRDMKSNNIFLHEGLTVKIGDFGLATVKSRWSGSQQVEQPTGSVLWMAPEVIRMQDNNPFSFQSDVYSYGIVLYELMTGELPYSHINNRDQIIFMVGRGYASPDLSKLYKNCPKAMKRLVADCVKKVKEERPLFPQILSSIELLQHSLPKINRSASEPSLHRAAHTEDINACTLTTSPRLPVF
In experiment [8] the target is T1, Mitogen-activated protein kinase 1. In words: Competitive inhibition of recombinant ERK2 (unknown origin) by FRET-based Z'-LYTE assay.
Experiment [9] deals with Serine/threonine-protein kinase MARK2 (Homo sapiens) (UniProt Q7KZI7). The experiment can be described thus: Inhibition of recombinant MARK2 (unknown origin) at 5 uM by FRET-based Z'-LYTE assay. Put shortly:
as §1

In experiment [10] the target is RAC-alpha serine/threonine-protein kinase (Homo sapiens, UniProt P31749). In words: Inhibition of recombinant AKT1 (unknown origin) by FRET-based Z'-LYTE assay.
The target of experiment [11] is Inhibitor of nuclear factor kappa-B kinase subunit beta (Homo sapiens) (UniProt O14920). The experiment can be described thus: Inhibition of recombinant IKBKB (unknown origin) at 5 uM by FRET-based Z'-LYTE assay. Summed up: as §1
Experiment [12] has as its target Tyrosine-protein kinase BTK (Homo sapiens) (UniProt Q06187). The experiment can be described thus: Inhibition of recombinant BTK (unknown origin) at 5 uM by FRET-based Z'-LYTE assay. Summed up: as §1
In experiment [13] the target is Mitogen-activated protein kinase 8 (Homo sapiens) (UniProt P45983). The experiment can be described thus: Inhibition of recombinant MAPK8 (unknown origin) at 5 uM by FRET-based Z'-LYTE assay. Summed up: as §1
Mitogen-activated protein kinase 8 (Homo sapiens), sequence (P45983 whole entry): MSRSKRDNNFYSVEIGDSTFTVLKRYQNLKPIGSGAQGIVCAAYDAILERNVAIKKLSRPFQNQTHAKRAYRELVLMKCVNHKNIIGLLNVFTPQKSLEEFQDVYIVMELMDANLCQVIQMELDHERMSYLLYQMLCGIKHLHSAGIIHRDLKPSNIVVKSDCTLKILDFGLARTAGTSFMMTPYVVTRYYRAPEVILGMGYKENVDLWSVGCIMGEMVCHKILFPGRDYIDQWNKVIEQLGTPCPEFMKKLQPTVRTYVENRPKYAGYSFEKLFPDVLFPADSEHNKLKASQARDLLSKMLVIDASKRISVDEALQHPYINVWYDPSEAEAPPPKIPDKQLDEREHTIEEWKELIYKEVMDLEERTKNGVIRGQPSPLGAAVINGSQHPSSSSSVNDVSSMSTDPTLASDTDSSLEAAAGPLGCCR

Structures are written as SMILES. The source made the active and inactive calls. No cut-off for these calls is given here.

Serine/threonine-protein kinase MARK2 (Homo sapiens), sequence (Q7KZI7 whole entry): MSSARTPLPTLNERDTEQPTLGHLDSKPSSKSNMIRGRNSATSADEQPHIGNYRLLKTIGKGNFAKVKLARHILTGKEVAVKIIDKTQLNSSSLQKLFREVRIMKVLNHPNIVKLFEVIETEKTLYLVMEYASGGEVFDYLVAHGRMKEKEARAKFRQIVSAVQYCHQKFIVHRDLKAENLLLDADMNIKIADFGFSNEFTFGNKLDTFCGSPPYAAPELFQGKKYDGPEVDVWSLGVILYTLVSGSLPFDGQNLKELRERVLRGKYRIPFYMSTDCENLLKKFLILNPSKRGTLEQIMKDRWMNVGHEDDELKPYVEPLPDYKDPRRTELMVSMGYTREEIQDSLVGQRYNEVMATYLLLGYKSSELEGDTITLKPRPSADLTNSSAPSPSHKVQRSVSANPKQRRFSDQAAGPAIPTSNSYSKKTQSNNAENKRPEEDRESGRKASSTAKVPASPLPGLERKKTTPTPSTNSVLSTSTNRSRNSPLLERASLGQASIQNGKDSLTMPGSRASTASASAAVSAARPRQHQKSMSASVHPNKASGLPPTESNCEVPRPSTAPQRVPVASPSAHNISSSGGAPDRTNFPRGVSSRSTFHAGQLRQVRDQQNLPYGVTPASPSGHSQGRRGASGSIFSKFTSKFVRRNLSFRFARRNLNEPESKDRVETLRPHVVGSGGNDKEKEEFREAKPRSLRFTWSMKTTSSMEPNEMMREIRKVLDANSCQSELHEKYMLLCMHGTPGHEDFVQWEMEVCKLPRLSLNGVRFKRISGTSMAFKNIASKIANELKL
Serine/threonine-protein kinase pim-1 (Homo sapiens), sequence (P11309 whole entry, looked up): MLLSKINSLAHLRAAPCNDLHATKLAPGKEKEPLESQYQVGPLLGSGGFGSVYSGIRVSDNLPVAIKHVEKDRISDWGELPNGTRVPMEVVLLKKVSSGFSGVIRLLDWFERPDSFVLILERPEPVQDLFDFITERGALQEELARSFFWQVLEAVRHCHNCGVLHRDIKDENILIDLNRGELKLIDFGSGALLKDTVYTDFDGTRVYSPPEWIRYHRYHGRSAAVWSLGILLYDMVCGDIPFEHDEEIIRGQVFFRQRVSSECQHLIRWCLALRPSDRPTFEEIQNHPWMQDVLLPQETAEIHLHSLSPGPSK
Angiopoietin-1 receptor (Homo sapiens), sequence (Q02763 whole entry): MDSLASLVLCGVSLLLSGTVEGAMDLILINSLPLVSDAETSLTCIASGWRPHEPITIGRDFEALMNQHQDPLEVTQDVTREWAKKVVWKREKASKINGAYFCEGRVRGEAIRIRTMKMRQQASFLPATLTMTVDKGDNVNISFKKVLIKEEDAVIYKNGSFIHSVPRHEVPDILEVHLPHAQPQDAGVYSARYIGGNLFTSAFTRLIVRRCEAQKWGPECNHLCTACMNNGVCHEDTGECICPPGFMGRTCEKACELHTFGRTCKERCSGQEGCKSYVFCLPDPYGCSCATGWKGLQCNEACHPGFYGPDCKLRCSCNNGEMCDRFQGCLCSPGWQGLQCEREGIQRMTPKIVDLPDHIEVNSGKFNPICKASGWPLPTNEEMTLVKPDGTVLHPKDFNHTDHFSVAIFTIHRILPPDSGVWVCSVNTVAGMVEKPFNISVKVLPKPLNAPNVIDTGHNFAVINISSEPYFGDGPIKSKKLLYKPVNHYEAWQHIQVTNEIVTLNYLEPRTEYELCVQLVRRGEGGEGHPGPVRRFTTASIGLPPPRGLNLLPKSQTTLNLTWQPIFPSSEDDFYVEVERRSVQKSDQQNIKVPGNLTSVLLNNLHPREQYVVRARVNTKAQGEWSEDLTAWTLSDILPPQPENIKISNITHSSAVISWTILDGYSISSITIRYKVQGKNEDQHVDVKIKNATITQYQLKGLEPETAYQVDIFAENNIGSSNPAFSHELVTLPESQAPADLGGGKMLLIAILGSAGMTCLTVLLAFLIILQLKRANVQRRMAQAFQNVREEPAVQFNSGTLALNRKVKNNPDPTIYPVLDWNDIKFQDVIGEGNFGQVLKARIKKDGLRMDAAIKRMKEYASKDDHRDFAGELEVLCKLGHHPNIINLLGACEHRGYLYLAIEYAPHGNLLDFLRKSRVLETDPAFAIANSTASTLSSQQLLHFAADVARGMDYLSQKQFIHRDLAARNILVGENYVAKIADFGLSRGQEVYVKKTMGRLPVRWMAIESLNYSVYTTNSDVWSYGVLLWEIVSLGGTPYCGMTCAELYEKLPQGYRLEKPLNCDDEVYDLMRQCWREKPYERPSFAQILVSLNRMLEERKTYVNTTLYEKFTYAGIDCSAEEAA

Turning to `O=C1/C(=C/c2ccccn2)CNC/C1=C\c1ccccn1`, the inhibition in [1] is 10%; in experiment [2], 75%; in experiment [3], 34%; in experiment [4], 51%; in experiment [5] it was 21%; in experiment [9], 22%. Moreover, the inhibition in experiment [11] is 107%; in experiment [12] it was 44%; in experiment [13], 16%. Further, the IC50 in experiment [6] was 1.5 µM; in experiment [7], 1.6 µM; in experiment [10] it was 0.02 µM. Moreover, the inhibition entry in [8] is “Active”.

What is called inhibition is the relative decrease from the control value, in per cent. What is called IC50 is the concentration at which inhibition is half-maximal.
